Assay results as given in ChEMBL document CHEMBL1139875, “Discovery of 4-aminobutyric acid derivatives possessing anticonvulsant and antinociceptive activities: a hybrid pharmacophore approach” (2007).

Columns and labels:
Type in all cases: functional
Rattus norvegicus [1] = species: Rattus norvegicus; test: Anti-dynamic allodynic effect in Sprague-Dawley rat CCI model assessed as latency to paw withdrawal after 2 hr
In short: (§1)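 Rats with sciatic nerve chronic constriction injury (pentobarbital 65 mg/kg i.p. anaesthesia), baseline and day 9 testing, then drug per randomization table. After 10 min acclimatization, affected plantar surface stroked mildly with a cotton-bud; paw lift recorded. n = 4; retested 0.5-2.5 h post-dose.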

Rattus norvegicus [2] = test: Antihyperalgesic effects in Sprague-Dawley rat CCI model assessed as duration of paw withdrawal at 100 mg/kg, ip after 2.5 hrs; conditions: route intraperitoneal
Rattus norvegicus [3] = test: Antihyperalgesic effects in Sprague-Dawley rat CCI model assessed as duration of paw withdrawal at 100 mg/kg, ip after 2 hrs; conditions: route intraperitoneal
Rattus norvegicus [4] = test: Antihyperalgesic effects in Sprague-Dawley rat SNL model assessed as duration of paw withdrawal at 100 mg/kg, ip after 0.5 hr, ip; conditions: route intraperitoneal
In short: (§2)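 L5 SNL rats (n = 4), dosed 100 mg/kg i.p. (vehicle 30% v/v PEG 400 in water). Pin-prick to midplantar ipsilateral left hindpaw; withdrawal duration, mean of three responses; ≥2 s defined abnormal. Mean ± SEM; one-way ANOVA with Bonferroni versus predrug.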

Rattus norvegicus [5] = test: Effect on spontaneous pain in Sprague-Dawley rat CCI model assessed as duration of paw withdrawal at 100 mg/kg, ip after 2.5 hrs; conditions: route intraperitoneal
In short: (§3)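 Unilateral CCI of sciatic nerve (Bennett and Xie) in Sprague-Dawley rats under i.p. pentobarbital sodium (65 mg/kg). Spontaneous pain is scored over 5 min after 10 min acclimatization, as cumulative time the ipsilateral paw is held off the floor. Paw lifts from locomotion or repositioning are excluded. Drug is given at 100 mg/kg i.p. with 30% v/v PEG 400 vehicle. Mean ± SEM, n = 4, compared with predrug by ANOVA/Bonferroni.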

Rattus norvegicus [6] = test: Antihyperalgesic effects in Sprague-Dawley rat CCI model assessed as duration of paw withdrawal at 100 mg/kg, ip after 0.5 hr; conditions: route intraperitoneal
Rattus norvegicus [7] = test: Effect on spontaneous pain in Sprague-Dawley rat SNL model assessed as duration of paw withdrawal at 100 mg/kg, ip after 2.5 hrs; conditions: route intraperitoneal
In short: (§4)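 Rats underwent left L5 spinal nerve ligation (Kim and Chung) under i.p. pentobarbital (65 mg/kg). Spontaneous pain is recorded for 5 min after 10 min acclimatization, as cumulative duration the ipsilateral paw is lifted, excluding locomotor lifts. Dosing is 100 mg/kg i.p. in 30% v/v PEG 400/water, with testing at 0.5–2.5 h. Four rats, mean ± SEM versus predrug, one-way ANOVA with Bonferroni.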

Rattus norvegicus [8] = species: Rattus norvegicus; test: Anti-dynamic allodynic effect in Sprague-Dawley rat CCI model assessed as latency to paw withdrawal after 1 hr; in short: as §1
Rattus norvegicus [9] = test: Effect on spontaneous pain in Sprague-Dawley rat CCI model assessed as duration of paw withdrawal at 100 mg/kg, ip after 0.5 hr; conditions: route intraperitoneal
In short: (§5)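 CCI rats (n = 4) dosed 100 mg/kg i.p. (vehicle 30% v/v PEG 400 in water). After 10 min acclimatization in a cage 5 cm above ground, cumulative time the ipsilateral paw was held off the floor over 5 min recorded, excluding locomotion lifts. Mean ± SEM; ANOVA/Bonferroni versus predrug.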

Rattus norvegicus [10] = test: Anti-cold allodynia effect in Sprague-Dawley rat SNL model assessed as duration of paw withdrawal 100 mg/kg, ip after 1.5 hrs; conditions: route intraperitoneal
In short: (§6)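 Left L5 spinal nerve ligation under pentobarbital (65 mg/kg i.p.). Allodynic rats dosed i.p. 100 mg/kg, vehicle 30% v/v PEG 400 in water. Acetone (100-200 µL) misted onto midplantar affected paw after 10 min acclimatization; paw withdrawal duration, mean of three samples at least 3 min apart; n = 4 rats.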

Rattus norvegicus [11] = test: Antihyperalgesic effects in Sprague-Dawley rat CCI model assessed as duration of paw withdrawal at 100 mg/kg, ip after 1 hr; conditions: route intraperitoneal
Rattus norvegicus [12] = test: Antihyperalgesic effects in Sprague-Dawley rat CCI model assessed as duration of paw withdrawal at 100 mg/kg, ip after 1.5 hrs; conditions: route intraperitoneal
Rattus norvegicus [13] = test: Antihyperalgesic effects in Sprague-Dawley rat SNL model assessed as duration of paw withdrawal at 100 mg/kg, ip after 2.5 hrs, ip; conditions: route intraperitoneal; in short: as §2
Rattus norvegicus [14] = test: Antihyperalgesic effects in Sprague-Dawley rat SNL model assessed as duration of paw withdrawal at 100 mg/kg, ip after 2 hrs, ip; conditions: route intraperitoneal; in short: as §2
Rattus norvegicus [15] = test: Antihyperalgesic effects in Sprague-Dawley rat SNL model assessed as duration of paw withdrawal at 100 mg/kg, ip after 1 hr, ip; conditions: route intraperitoneal; in short: as §2
Rattus norvegicus [16] = test: Anti-cold allodynia effect in Sprague-Dawley rat SNL model assessed as duration of paw withdrawal 100 mg/kg, ip after 2 hrs; conditions: route intraperitoneal; in short: as §6
Rattus norvegicus [17] = test: Antihyperalgesic effects in Sprague-Dawley rat SNL model assessed as duration of paw withdrawal at 100 mg/kg, ip after 1.5 hrs, ip; conditions: route intraperitoneal; in short: as §2
Rattus norvegicus [18] = species: Rattus norvegicus; test: Anti-dynamic allodynic effect in Sprague-Dawley rat CCI model assessed as latency to paw withdrawal after 2.5 hr; in short: as §1
Rattus norvegicus [19] = test: Effect on spontaneous pain in Sprague-Dawley rat CCI model assessed as duration of paw withdrawal at 100 mg/kg, ip after 1 hr; conditions: route intraperitoneal; in short: as §5
Rattus norvegicus [20] = species: Rattus norvegicus; test: Anti-dynamic allodynic effect in Sprague-Dawley rat CCI model assessed as latency to paw withdrawal after 0.5 hr; in short: as §1
Rattus norvegicus [21] = test: Effect on spontaneous pain in Sprague-Dawley rat SNL model assessed as duration of paw withdrawal at 100 mg/kg, ip after 2 hrs; conditions: route intraperitoneal; in short: as §4
Rattus norvegicus [22] = test: Anti-dynamic allodynia effect in Sprague-Dawley rat SNL model assessed as latency to paw withdrawal 100 mg/kg, ip after 1.5 hrs; conditions: route intraperitoneal
In short: (§7)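 Left L5 spinal nerve ligation rats, tested preoperatively and 9 days postoperatively, then given 100 mg/kg i.p. (vehicle 30% v/v PEG 400 in water). After 10 min acclimatization, plantar surface of affected paw stroked mildly with a cotton-bud; paw lift response recorded. n = 4; retested 0.5-2.5 h post-dose.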

Rattus norvegicus [23] = test: Effect on spontaneous pain in Sprague-Dawley rat SNL model assessed as duration of paw withdrawal at 100 mg/kg, ip after 1 hr; conditions: route intraperitoneal; in short: as §4
Rattus norvegicus [24] = test: Effect on spontaneous pain in Sprague-Dawley rat CCI model assessed as duration of paw withdrawal at 100 mg/kg, ip after 2 hrs; conditions: route intraperitoneal; in short: as §3
Rattus norvegicus [25] = test: Anti-dynamic allodynia effect in Sprague-Dawley rat SNL model assessed as latency to paw withdrawal 100 mg/kg, ip after 2 hrs; conditions: route intraperitoneal; in short: as §7
Rattus norvegicus [26] = test: Effect on spontaneous pain in Sprague-Dawley rat CCI model assessed as duration of paw withdrawal at 100 mg/kg, ip after 1.5 hrs; conditions: route intraperitoneal; in short: as §3
Rattus norvegicus [27] = species: Rattus norvegicus; test: Anti-dynamic allodynic effect in Sprague-Dawley rat CCI model assessed as latency to paw withdrawal after 1.5 hr; in short: as §1

Compound Nc1nnc(-c2cccc(Cl)c2Cl)c(N)n1 [LAMOTRIGINE] has an Activity (Rattus norvegicus [1]) of 0.9 s, an Activity (Rattus norvegicus [2]) of 29.8 s and an Activity (Rattus norvegicus [3]) of 33.7 s. It also gave an Activity (Rattus norvegicus [4]) of 22.5 s, an Activity (Rattus norvegicus [5]) of 67.8 s and an Activity (Rattus norvegicus [6]) of 36.2 s. For the same compound, the Activity (Rattus norvegicus [7]) was 24.4 s, the Activity (Rattus norvegicus [8]) was 1.3 s and the Activity (Rattus norvegicus [9]) was 69.2 s. The Activity (Rattus norvegicus [10]) was 21.8 s, the Activity (Rattus norvegicus [11]) was 36.7 s and the Activity (Rattus norvegicus [12]) was 35.7 s. The Activity (Rattus norvegicus [13]) was 17.3 s, the Activity (Rattus norvegicus [14]) was 6.4 s and the Activity (Rattus norvegicus [15]) was 8.2 s. For the same compound, the Activity (Rattus norvegicus [16]) was 17.3 s, the Activity (Rattus norvegicus [17]) was 10.1 s and the Activity (Rattus norvegicus [18]) was 1 s. For the same compound, the Activity (Rattus norvegicus [19]) was 79 s, the Activity (Rattus norvegicus [20]) was 5.7 s and the Activity (Rattus norvegicus [21]) was 22.9 s. The Activity (Rattus norvegicus [22]) was 1.9 s, the Activity (Rattus norvegicus [23]) was 13.3 s and the Activity (Rattus norvegicus [24]) was 71.2 s. It also gave an Activity (Rattus norvegicus [25]) of 0.7 s, an Activity (Rattus norvegicus [26]) of 76.9 s and an Activity (Rattus norvegicus [27]) of 0.9 s.
NCC1(CC(=O)O)CCCCC1 [GABAPENTIN] gave an Activity (Rattus norvegicus [1]) of 5.9 s, an Activity (Rattus norvegicus [2]) of 8.4 s and an Activity (Rattus norvegicus [3]) of 9.2 s. For the same compound, the Activity (Rattus norvegicus [4]) was 20.1 s, the Activity (Rattus norvegicus [5]) was 18.1 s and the Activity (Rattus norvegicus [6]) was 36.8 s. It also gave an Activity (Rattus norvegicus [7]) of 10.1 s, an Activity (Rattus norvegicus [8]) of 4.6 s and an Activity (Rattus norvegicus [9]) of 62.2 s. It also gave an Activity (Rattus norvegicus [10]) of 7.8 s, an Activity (Rattus norvegicus [11]) of 12.3 s and an Activity (Rattus norvegicus [12]) of 10.7 s. It also gave an Activity (Rattus norvegicus [13]) of 8.8 s, an Activity (Rattus norvegicus [14]) of 9.9 s and an Activity (Rattus norvegicus [15]) of 10.2 s. The Activity (Rattus norvegicus [16]) was 7.6 s, the Activity (Rattus norvegicus [17]) was 10 s and the Activity (Rattus norvegicus [18]) was 6.6 s. It also gave an Activity (Rattus norvegicus [19]) of 15.5 s, an Activity (Rattus norvegicus [20]) of 1.6 s and an Activity (Rattus norvegicus [21]) of 9.1 s. It also gave an Activity (Rattus norvegicus [22]) of 6 s, an Activity (Rattus norvegicus [23]) of 12.9 s and an Activity (Rattus norvegicus [24]) of 11 s. It also gave an Activity (Rattus norvegicus [25]) of 6.6 s, an Activity (Rattus norvegicus [26]) of 13.1 s and an Activity (Rattus norvegicus [27]) of 5.5 s.
